The values below come from ChEMBL document CHEMBL1649151, “Urinary bactericidal activity of Doripenem versus that of levofloxacin in patients with complicated urinary tract infections or pyelonephritis” (Antimicrob Agents Chemother, 2009).

The subject of experiment [1] is Staphylococcus haemolyticus. Put plainly: Antimicrobial activity against Staphylococcus haemolyticus 1949819 B-M isolated from patient with pyelonephritis assessed as >3-log reduction in urinary bacterial titer after 8 hrs. It is filed as functional, Urine.
Experiment [2] has as its system Escherichia coli. Briefly: Antimicrobial activity against Escherichia coli 2297257 B-W isolated from patient with pyelonephritis assessed as >3-log reduction in urinary bacterial titer after 12 hrs. It is filed as functional, Urine.
Experiment [3] concerns Enterococcus faecalis. Put plainly: Antimicrobial activity against Enterococcus faecalis 2215770 B-T isolated from patient with pyelonephritis assessed as >3-log reduction in urinary bacterial titer after 4 hrs. It is filed as functional, Urine. Put shortly: (§1)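 Urine was collected before dosing and on day 3 of i.v. therapy (steady state), in 4-h intervals from infusion start (0–4 to 20–24 h), stored at −80°C and sterile filtered. It was serially diluted twofold (1:0 to 1:131,072) in the patient's drug-free pre-dose urine. Microdilution used an inoculum of 1.0 x 10^6–9.5 x 10^6 CFU/ml, incubated 18 h at 37°C, then subcultured 24 h on blood agar. The endpoint was >99.9% kill, reported as reciprocal titer.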

The test system of experiment [4] is Escherichia coli. Briefly: Antimicrobial activity against Escherichia coli 2062717 B-P isolated from patient with pyelonephritis assessed as >3-log reduction in urinary bacterial titer after 20 hrs. In kind it is functional, Urine.
The subject of experiment [5] is Escherichia coli. Briefly: Antimicrobial activity against Escherichia coli 2062717 B-P isolated from patient with pyelonephritis assessed as >3-log reduction in urinary bacterial titer after 8 hrs. It is filed as functional, Urine.
Experiment [6] concerns Escherichia coli. Briefly: Antimicrobial activity against Escherichia coli 1949825 B-K isolated from patient with pyelonephritis assessed as >3-log reduction in urinary bacterial titer after 24 hrs. It is filed as functional, Urine. Summed up: (§2)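 Patient urine was collected on day 3 of i.v. therapy (steady state) over 4-h intervals after infusion start, stored at –80°C, and sterile filtered. It was twofold serially diluted (1:0 to 1:131,072) in the patient's own pre-dose drug-free urine, inoculated to 1.0 x 10^6–9.5 x 10^6 CFU/ml, and incubated for 18 h at 37°C. Subcultures were grown on blood agar for 24 h. The UBT is the reciprocal of the highest dilution giving >99.9% kill.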

The subject of experiment [7] is Escherichia coli. Briefly: Antimicrobial activity against Escherichia coli 1780063 B-A isolated from patient with pyelonephritis assessed as >3-log reduction in urinary bacterial titer after 12 hrs. It is filed as functional, Urine. Summed up: as §1
Experiment [8] relates to Escherichia coli. Briefly: Antimicrobial activity against Escherichia coli 1821385 B-C isolated from patient with pyelonephritis assessed as >3-log reduction in urinary bacterial titer after 24 hrs. In kind it is functional, Urine. Summed up: (§3)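 Urine was collected on day 3 of i.v. therapy (steady state) over 4-h intervals from infusion start (0–4 to 20–24 h), stored at –80°C and sterile filtered. It was serially diluted twofold (1:0 up to 1:131,072) in the patient's own pre-dose drug-free urine. Microdilution used a final inoculum of 1.0 x 10^6 to 9.5 x 10^6 CFU/ml, incubated 18 h at 37°C in air. 10 µl was subcultured onto 5% blood Columbia agar for 24 h at 37°C. The bactericidal endpoint was >99.9% (>3-log) kill, reported as a reciprocal titer.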

Experiment [9] relates to Escherichia coli. Briefly: Antimicrobial activity against Escherichia coli 1949826 B-L isolated from patient with pyelonephritis assessed as >3-log reduction in urinary bacterial titer after 8 hrs. It is filed as functional, Urine. Put shortly: as §2
Experiment [10] deals with Escherichia coli. Briefly: Antimicrobial activity against Escherichia coli 1780063 B-A isolated from patient with pyelonephritis assessed as >3-log reduction in urinary bacterial titer after 4 hrs. In kind it is functional, Urine. Summed up: as §1
Experiment [11] deals with Escherichia coli. Put plainly: Antimicrobial activity against Escherichia coli 1949826 B-L isolated from patient with pyelonephritis assessed as >3-log reduction in urinary bacterial titer after 24 hrs. In kind it is functional, Urine. Summed up: as §2
In experiment [12] the test system is Escherichia coli. Briefly: Antimicrobial activity against Escherichia coli 2297257 B-W isolated from patient with pyelonephritis assessed as >3-log reduction in urinary bacterial titer after 16 hrs. In kind it is functional, Urine.
In experiment [13] the test system is Escherichia coli. Briefly: Antimicrobial activity against Escherichia coli 2297257 B-W isolated from patient with pyelonephritis assessed as urinary bactericidal titer.
Experiment [14] relates to Staphylococcus haemolyticus. Put plainly: Antimicrobial activity against Staphylococcus haemolyticus 1949819 B-M isolated from patient with pyelonephritis assessed as >3-log reduction in urinary bacterial titer after 4 hrs. It is filed as functional, Urine.
The subject of experiment [15] is Escherichia coli. Briefly: Antimicrobial activity against Escherichia coli 1889645 B-I isolated from patient with pyelonephritis assessed as >3-log reduction in urinary bacterial titer after 4 hrs. It is filed as functional, Urine. Summed up:
as §3

In experiment [16] the test system is Escherichia coli. Put plainly: Antimicrobial activity against Escherichia coli 1889645 B-I isolated from patient with pyelonephritis assessed as >3-log reduction in urinary bacterial titer after 12 hrs. In kind it is functional, Urine. Summed up: as §3
Experiment [17] concerns Escherichia coli. Briefly: Antimicrobial activity against Escherichia coli 1949825 B-K isolated from patient with pyelonephritis assessed as >3-log reduction in urinary bacterial titer after 12 hrs. In kind it is functional, Urine. Summed up: as §2
The subject of experiment [18] is Pseudomonas aeruginosa. Put plainly: Antimicrobial activity against Pseudomonas aeruginosa 2062713 B-Q isolated from patient with pyelonephritis assessed as >3-log reduction in urinary bacterial titer after 16 hrs. In kind it is functional, Urine.
Experiment [19] has as its system Enterococcus faecalis. Put plainly: Antimicrobial activity against Enterococcus faecalis 2297262-10 B-V isolated from patient with pyelonephritis by Etest. In kind it is functional.
Experiment [20] deals with Escherichia coli. Briefly: Antimicrobial activity against Escherichia coli 1821386 B-D isolated from patient with pyelonephritis assessed as >3-log reduction in urinary bacterial titer after 4 hrs. In kind it is functional, Urine. Summed up: as §3
Experiment [21] concerns Enterococcus faecalis. Put plainly: Antimicrobial activity against Enterococcus faecalis 2297262-10 B-V isolated from patient with pyelonephritis assessed as >3-log reduction in urinary bacterial titer after 20 hrs. In kind it is functional, Urine. Put shortly:
as §1

In experiment [22] the test system is Escherichia coli. Put plainly: Antimicrobial activity against Escherichia coli 1655646 A-Y isolated from patient with pyelonephritis by Etest. It is filed as functional.
The subject of experiment [23] is Staphylococcus epidermidis. Briefly: Antimicrobial activity against Staphylococcus epidermidis 2297262-9 B-V isolated from patient with pyelonephritis assessed as >3-log reduction in urinary bacterial titer after 16 hrs. It is filed as functional, Urine.
Experiment [24] has as its system Staphylococcus epidermidis. Put plainly: Antimicrobial activity against Staphylococcus epidermidis 1949822 B-J isolated from patient with pyelonephritis assessed as >3-log reduction in urinary bacterial titer after 8 hrs. It is filed as functional, Urine.
Experiment [25] relates to Escherichia coli. Briefly: Antimicrobial activity against Escherichia coli 1780064 A-X isolated from patient with pyelonephritis assessed as >3-log reduction in urinary bacterial titer after 16 hrs. It is filed as functional, Urine. Summed up:
as §1

Experiment [26] has as its system Enterococcus faecalis. Put plainly: Antimicrobial activity against Enterococcus faecalis 2215767-10 B-S isolated from patient with pyelonephritis assessed as >3-log reduction in urinary bacterial titer after 4 hrs. In kind it is functional, Urine. Put shortly: as §1
The subject of experiment [27] is Enterococcus faecalis. Briefly: Antimicrobial activity against Enterococcus faecalis 2215767-10 B-S isolated from patient with pyelonephritis assessed as >3-log reduction in urinary bacterial titer after 24 hrs. In kind it is functional, Urine. Put shortly:
as §1

Experiment [28] relates to Enterococcus faecalis. Put plainly: Antimicrobial activity against Enterococcus faecalis 2215767-10 B-S isolated from patient with pyelonephritis assessed as >3-log reduction in urinary bacterial titer after 20 hrs. It is filed as functional, Urine. Put shortly: as §1
For experiment [29], the system named is Escherichia coli. Briefly: Antimicrobial activity against Escherichia coli 1655646 A-Y isolated from patient with pyelonephritis assessed as >3-log reduction in urinary bacterial titer after 20 hrs. In kind it is functional, Urine. Summed up:
as §1

The subject of experiment [30] is Escherichia coli. Put plainly: Antimicrobial activity against Escherichia coli 1889647 B-H isolated from patient with pyelonephritis assessed as >3-log reduction in urinary bacterial titer after 24 hrs. It is filed as functional, Urine. Summed up:
as §3

For experiment [31], the system named is Escherichia coli. Put plainly: Antimicrobial activity against Escherichia coli 2062716 B-R isolated from patient with pyelonephritis assessed as >3-log reduction in urinary bacterial titer after 8 hrs. In kind it is functional, Urine. Summed up:
as §2

The test system of experiment [32] is Enterococcus faecalis. Briefly: Antimicrobial activity against Enterococcus faecalis 2297262-10 B-V isolated from patient with pyelonephritis assessed as >3-log reduction in urinary bacterial titer after 8 hrs. It is filed as functional, Urine. Summed up:
as §1

The subject of experiment [33] is Pseudomonas aeruginosa. Briefly: Antimicrobial activity against Pseudomonas aeruginosa 2062713 B-Q isolated from patient with pyelonephritis assessed as >3-log reduction in urinary bacterial titer after 4 hrs. It is filed as functional, Urine.

The MIC is the least concentration at which growth counts as inhibited.

Regarding `C[C@@H](O)[C@H]1C(=O)N2C(C(=O)O)=C(S[C@@H]3CN[C@H](CNS(N)(=O)=O)C3)[C@H](C)[C@H]12` [DORIPENEM], the urinary bactericidal titer in experiment [1] came to 128 reciprocal titer; in the experiment with Escherichia coli [2], 16400 reciprocal titer; in the experiment with Enterococcus faecalis [3], 2048 reciprocal titer; with Escherichia coli [4], 32800 reciprocal titer; with Escherichia coli [5], 1024 reciprocal titer; in the experiment on Escherichia coli [6], 256 reciprocal titer. The urinary bactericidal titer was found to be 4096 reciprocal titer with Escherichia coli [7]; 256 reciprocal titer with Escherichia coli [8]; 32800 reciprocal titer with Escherichia coli [9]; 4096 reciprocal titer in the experiment with Escherichia coli [10]; 16400 reciprocal titer in the experiment with Escherichia coli [11]; 4096 reciprocal titer in the experiment with Escherichia coli [12]. The urinary bactericidal titer came to 4096 reciprocal titer with Escherichia coli [13]; 512 reciprocal titer in experiment [14]; 65500 reciprocal titer in the experiment on Escherichia coli [15]; 131000 reciprocal titer in the experiment with Escherichia coli [16]; 8192 reciprocal titer with Escherichia coli [17].

Regarding `C[C@H]1COc2c(N3CCN(C)CC3)c(F)cc3c(=O)c(C(=O)O)cn1c23.C[C@H]1COc2c(N3CCN(C)CC3)c(F)cc3c(=O)c(C(=O)O)cn1c23.O` [LEVOFLOXACIN], the urinary bactericidal titer worked out at 4 reciprocal titer in the experiment on Pseudomonas aeruginosa [18]; 2048 reciprocal titer in the experiment with Escherichia coli [20]; 2 reciprocal titer in experiment [23]; 4 reciprocal titer in experiment [24]; 128 reciprocal titer in the experiment on Escherichia coli [25]; 1024 reciprocal titer in the experiment with Escherichia coli [29]. For the same compound, the urinary bactericidal titer in the experiment on Escherichia coli [30] worked out at 256 reciprocal titer; with Escherichia coli [31], 512 reciprocal titer; with Enterococcus faecalis [32], 0 reciprocal titer; in the experiment on Pseudomonas aeruginosa [33], 8 reciprocal titer. The MIC against Enterococcus faecalis [19] was > 32 µg/mL; with Escherichia coli [22] it was 0.047 µg/mL. In addition, the Time in the experiment on Enterococcus faecalis [21], in the experiment with Enterococcus faecalis [26], with Enterococcus faecalis [27] and with Enterococcus faecalis [28] was 0 h each time.
